Compound activity (PubChem)
CaV13 FRET inh: Primary screen for inhibitors of IQ motif and Ca2+-dependent inactivation inhibitor domain binding in CACNA1D, Förster resonance energy transfer in living cells, … | inhibition, % at 12.3 µM | AID 743397 | 340,000 tested, 0.098% active | HEK cells, CFP/YFP FRET ICDI-IQ, plate reader, 10 min; percent FRET-ratio fall versus neutral wells;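 active = mean replicate inhibition of at least 30% and at least 1% of replicates passing that level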
Arrestin-AP2 inh: inhibitors of human beta-arrestin and AP2 interaction | FITC-arrestin peptide / GST-AP2 beads, flow cytometry; AP2 beta2 appendage carries R879A mutation | inhibition, % at 10 µM | 340,000 tested, 0.31% active | AID 504490;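 active = inhibition above a set limit, near 3 SD of compounds lacking own fluorescence, cut at about 54% in these data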
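Assay system: GST-AP2 R879A bound to glutathione beads, E. coli-expressed; Medium: PBS with 0.05% Tween 20 and 0.1% BSA; Also added: fluorescein-tagged arrestin peptide at 50 nM final; Timing: 12 min plus 1 h, RT; Measured by: flow cytometry, FL1 (488/535 nm); Evaluation: percent drop in bead-associated FITC signal.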
NRP1-CendR mod: NRP-1/CendR interaction modulation; FAM-RPARPAR peptide binding to NRP-1, fluorescence polarization; inhibition, % at 25 µM; AID 602438; 360,000 tested, 0.85% active; O14786;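 active = inhibition or corrected inhibition above about 18%, plus a signal ratio from 0.5 to 1.5, limit read from the data, passing the limit was not always enough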
FAS-TE inh: FAS thioesterase (human) inhibition. P49327. recombinant FAS-TE, OMFH fluorogenic substrate, fluorescence endpoint. inhibition, % at 15 µM. 360,000 tested, 0.67% active;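 active = compounds whose normalised, plate-corrected inhibition of enzyme fluorescence in the single-dose primary screen is 50% or more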
ADAM17 inh: ADAM17 inhibition, QFRET primary screen; P78536; AID 720648; 370,000 tested, 0.83% active; recombinant ADAM17, EDANS/DABCYL FRET peptide cleavage; inhibition, % at 6.95 µM;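 active = inhibition above the mean of compounds lying between control limits plus 3 SD, set per campaign, cut at about 8.5% in these data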
ADAM10 inh: inhibitors of human ADAM10. O14672. recombinant ADAM10, EDANS/DABCYL FRET peptide cleavage, 3 h. inhibition, % at 7 µM. 370,000 tested, 0.62% active. AID 720582;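 active = inhibition above a per-campaign cutoff equal to the mean of compounds falling between control-based bounds plus 3 SD, cut at about 20% in these data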
Each line names hits and unclear results; the compound was inactive in the other large screens; ! = not active in a repeat. Hits are enriched below; roughly 2.9% of the tested compounds scored in any of these assays.

CCOc1ccccc1-c1ccc(C(=O)NCc2ccccc2)o1	NRP1-CendR mod 27
O=C(N/N=C\c1cccc([N+](=O)[O-])c1O)C1COc2ccccc2O1 (stereo not given)	none
CCC(C(=O)NC1CCCC1)n1c(-c2ccnc3ccccc23)nc2ccccc21 (stereo not given)	none (no result: Arrestin-AP2 inh, FAS-TE inh)
COc1ccc(/C=C2\SC(=S)N(CCC(=O)NC3CCCC3)C2=O)cc1OC	NRP1-CendR mod 22
NS(=O)(=O)c1ccc(NC(=O)COC(=O)c2cn(-c3ccccc3)nc2-c2ccc(F)cc2)cc1	none (no result: Arrestin-AP2 inh)
CCCN1CCC(=O)N([C@H](COc2ccccc2)CC(C)C)CC1	NRP1-CendR mod 28.3
COc1ccc(Cn2ccc3ccc(-c4ccc5ccn(Cc6ccc(F)cc6)c5c4)cc32)cc1	none (no result: CaV13 FRET inh, Arrestin-AP2 inh, NRP1-CendR mod, FAS-TE inh)
COc1ccc(Cl)cc1-c1cc(C(=O)NCc2cccc(C(F)(F)F)c2)[nH]n1	none (no result: Arrestin-AP2 inh)
CC(C)N1CCCCC(NC(=O)c2ccc(F)c(F)c2)C1=O (stereo not given)	none (no result: CaV13 FRET inh, Arrestin-AP2 inh, NRP1-CendR mod, FAS-TE inh)
COc1cccc(C2CC(c3ccc(Br)cc3)=NN2C(=O)c2ccncc2)c1OC (stereo not given)	none
C=Cc1ccc(Cn2c(C)c(C(=O)NCc3cccc(C)c3)sc2=O)cc1	CaV13 FRET inh 69 (no result: Arrestin-AP2 inh)
Nc1[nH]c(C(=O)c2ccccc2)c(-c2ccc(Cl)cc2)c1C(=O)c1c[nH]c2ccccc12	none (no result: Arrestin-AP2 inh, NRP1-CendR mod, FAS-TE inh)
CCNC(=O)NC(=O)CSc1cccc(C(F)(F)F)c1	none (no result: CaV13 FRET inh)
CC[C@@]12C(=O)N(c3cccc(C)c3)C(=O)N1[C@H](c1ccc(OC)cc1)[C@@H]1C(=O)N(C(C)(C)C)C(=O)[C@@H]12	none (no result: CaV13 FRET inh, ADAM17 inh, ADAM10 inh)
FC(F)(F)Oc1cccc(Cn2ccc3ccc(-c4ccc5ccn(Cc6cccc(OC(F)(F)F)c6)c5c4)cc32)c1	none (no result: CaV13 FRET inh, Arrestin-AP2 inh, NRP1-CendR mod, FAS-TE inh)
Cc1nc(N)[nH]c(=O)c1CCCNc1ccc(CCC2(CCl)OCCO2)cc1	none
Cc1ccnc(SCc2cc(=O)c(OC(=O)c3ccc([N+](=O)[O-])cc3)co2)n1	none (no result: CaV13 FRET inh, Arrestin-AP2 inh, NRP1-CendR mod, FAS-TE inh)
CCCCCCCCN1C(=O)[C@@H](CC(=O)NCc2cccs2)C[C@@]2(C(=O)OC)C1=C[C@H](C(C)C)O[C@@H]2C1CC1	none (no result: CaV13 FRET inh, Arrestin-AP2 inh, NRP1-CendR mod, FAS-TE inh)
NS(=O)(=O)c1cccc(NC(=O)CCN2C(=O)C3CCCCC3C2=O)c1 (stereo not given)	none
Cc1nc(N)nc(Nc2ccc(C#N)cc2)c1Br	NRP1-CendR mod 16.6
CCCN=C1N/C(=C\c2ccco2)C(=O)N1c1ccccc1	NRP1-CendR mod 43 (no result: CaV13 FRET inh)
COC(=O)c1cn(C(=O)c2ccc(Br)o2)c2ccccc12	NRP1-CendR mod 25 (no result: CaV13 FRET inh)
COc1cc(CC(=O)O)ccc1OCc1ccccc1	NRP1-CendR mod 26
CCCCOC(=O)CCn1c(=S)oc2ccccc21	NRP1-CendR mod 53
Cc1ccc2nc(-c3ccccc3)cc(C(=O)N(C)CC(=O)Nc3ccccc3Br)c2c1	none
C=CCN1C(=O)[C@@H](CC(=O)NCc2ccc(OC)c(OC)c2)[C@]2(C(=O)OC)CCCCC=C12	none (no result: CaV13 FRET inh, Arrestin-AP2 inh, NRP1-CendR mod, FAS-TE inh)
CCn1c(-c2ccccc2Cl)nn(CC(=O)NCCc2ccccc2)c1=S	none
C/C(=N/NC(=O)c1cc(-c2ccc(Br)s2)[nH]n1)c1ccco1	NRP1-CendR mod 36
COc1ccc(C(=O)C2CCCN(Cc3cn[nH]c3-c3ccc(F)cc3)C2)cc1OC (stereo not given)	none
CC1Cn2c(nnc2-c2cc3ccccc3cc2O)S1 (stereo not given)	NRP1-CendR mod 26
C[C@H]1NC(=O)[C@@]2(C)[C@@H](c3ccccc3)[C@H]3COc4ccccc4[C@@H]3N2C1=O	NRP1-CendR mod 25.4
COc1cccc(CC(NC(C)=O)C(=O)NC2CCN(C(=O)c3ccc(Cl)cc3)CC2)c1 (stereo not given)	NRP1-CendR mod 19
O=C(NCc1ccco1)C(c1ccco1)N(C(=O)Cn1nnc2ccccc21)c1ccc2c(c1)CCC2 (stereo not given)	NRP1-CendR mod 19.1
CN(C)CCN(C(=O)c1ccc2c(c1)OCCO2)c1nc2cc3c(cc2s1)OCO3	NRP1-CendR mod 25 (no result: CaV13 FRET inh)
Cc1ccc(OCc2nnc(SCC(=O)Nc3ccc(OCc4ccccc4)cc3)n2-c2ccc(Cl)cc2)cc1	none (no result: CaV13 FRET inh, Arrestin-AP2 inh, NRP1-CendR mod, FAS-TE inh)
O=C(O)c1ccc(N2N=C(c3ccccc3)CC2c2ccccc2)cc1 (stereo not given)	CaV13 FRET inh 115
C=CC(=O)Nc1cccc(N(C)c2ccnc(Nc3ccc(N4CCN(C)CC4)cc3)n2)c1	none (no result: CaV13 FRET inh, ADAM17 inh, ADAM10 inh)
O=C1C(Cl)=C(Nc2ccccc2O)C(=O)N1CCc1ccccc1	ADAM17 inh 16, ADAM10 inh 33
Cn1c(N)c(C(=O)COC(=O)c2ccnc3ccccc23)c(=O)n(C)c1=O	none
Cc1cccc(C2=NNC(=O)C(c3ccc(Cl)cc3)C2)c1 (stereo not given)	NRP1-CendR mod 25
O=C1NC[C@H](CC2CCCCC2)N(CCc2cccc3ccccc23)C1=O	none (no result: Arrestin-AP2 inh)
O=C1CCCN1CCc1cccc2ccccc12	NRP1-CendR mod 23
CCOC(=O)c1c(N/C=C(\C#N)c2nc(-c3ccc(OC(C)=O)cc3)cs2)sc2c1CCC2	none
CCOc1cc(OCC)cc(C(=O)N2CCC[C@@H]2C(=O)N2CCC[C@H]2C(=O)NCc2ccccc2)c1	none (no result: Arrestin-AP2 inh, NRP1-CendR mod, FAS-TE inh)
C=CCN(CC=C)Cc1cc(=O)oc2cc(C)cc(C)c12	none (no result: Arrestin-AP2 inh)
COC(=O)c1cc(-c2cccc(C(C)C)c2)c(=O)n2c1CCC2	none (no result: CaV13 FRET inh, Arrestin-AP2 inh, NRP1-CendR mod, FAS-TE inh)
O=C(c1ccccc1)c1nn(-c2ccccc2)c(=O)cc1C(F)(F)F	none (no result: CaV13 FRET inh)
C=CC[C@@H](CC(=O)N[C@H](CO)Cc1ccccc1)C(=O)N[C@H](COC(=O)[C@H](CC=C)CC(=O)OC(C)(C)C)Cc1c[nH]c2ccccc12	ADAM17 inh 17, ADAM10 inh 29
CCCCCCCN1CCC(=O)N([C@H](CO)CC(C)C)CC1	NRP1-CendR mod 27.4
COc1ccc(S(=O)(=O)Nc2ccc(N3CCOCC3)cc2)cc1[N+](=O)[O-]	NRP1-CendR mod 24.8
Cc1ccc(/C=C2/SC(=S)N(C3CCCCC3)C2=O)o1	Arrestin-AP2 inh 62
CCCCCCCCN1C(=O)[C@H](CC(=O)NCCCN2CCCC2=O)C[C@@]2(C(=O)OC)CCCCC=C12	NRP1-CendR mod 29.2 (no result: Arrestin-AP2 inh)
Cc1ccc(C(=O)COC(=O)c2cc(Cl)ccc2O)cc1[N+](=O)[O-]	NRP1-CendR mod 45
COc1ccc(NC(=S)Nn2cnnc2)c(OC)c1	NRP1-CendR mod 44
C[C@H](NC(=O)c1[nH]cnc1C(=O)Nc1ccccc1)c1ccccc1	NRP1-CendR mod 26
Cc1cc(C)cc(NC(=O)c2ccc(CSc3nnnn3C)cc2)c1	NRP1-CendR mod 28 (no result: CaV13 FRET inh)
CCOc1ccc(S(=O)(=O)NNC(=O)c2cc3ccccc3o2)cc1	NRP1-CendR mod 43
Cc1cc(Br)ccc1NC(=O)C1CSC2(C)CCC(=O)N12 (stereo not given)	none
C[C@H]1C2CC(OC(=O)Nc3cccc(F)c3)C(C2)[C@H]2CCCCN21 (stereo not given in full)	none (no result: CaV13 FRET inh, Arrestin-AP2 inh, NRP1-CendR mod, FAS-TE inh)
